Our source for the inhibition, IC50 and solubility values is ChEMBL document CHEMBL1944567, “Synthesis, biological evaluation, and molecular modeling of chalcone derivatives as potent inhibitors of Mycobacterium tuberculosis protein tyrosine phosphatases (PtpA and PtpB)” (J Med Chem, 2012).

The target in data set [1] is T1, Low molecular weight protein-tyrosine phosphatase A (Mycobacterium tuberculosis) (UniProt P9WIA1).
T1 sequence (whole entry): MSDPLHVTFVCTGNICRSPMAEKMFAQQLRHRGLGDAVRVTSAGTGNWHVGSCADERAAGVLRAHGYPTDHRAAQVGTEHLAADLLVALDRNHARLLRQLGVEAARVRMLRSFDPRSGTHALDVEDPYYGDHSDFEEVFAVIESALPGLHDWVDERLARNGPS
Nature of the data set: Inhibition of Mycobacterium tuberculosis PTP-A using p-nitrophenyl phosphate as substrate at 25 uM measured for 10 mins by spectrofluorimetry. The gist of the method: (§1)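 Single-point screen at 25 μM final compound, added from 1.0 × 10−3 M DMSO stock, with recombinant Mtb PtpA or PtpB (0.4 μg/μL final) in 20 mM imidazole pH 7.0 with 40 mM pNPP. Reaction started by adding enzyme. p-Nitrophenol release read at 410 nm every min for 10 min at 37 °C. Residual activity was taken from the absorbance difference between 6 and 2 min; two experiments, each in triplicate.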

The target of data set [2] is T2, Phosphotyrosine-protein phosphatase PTPB (Mycobacterium tuberculosis) (UniProt P96830).
T2 sequence (whole entry): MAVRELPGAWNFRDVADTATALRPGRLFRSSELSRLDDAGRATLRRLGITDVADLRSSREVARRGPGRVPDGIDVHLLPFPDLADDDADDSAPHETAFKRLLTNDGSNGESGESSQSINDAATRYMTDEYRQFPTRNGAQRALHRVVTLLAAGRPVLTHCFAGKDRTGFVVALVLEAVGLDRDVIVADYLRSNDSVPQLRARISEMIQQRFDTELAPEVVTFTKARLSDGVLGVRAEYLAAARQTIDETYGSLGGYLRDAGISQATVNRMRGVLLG
Description: Inhibition of Mycobacterium tuberculosis PTP-B using p-nitrophenyl phosphate as substrate at 25 uM measured for 10 mins by spectrofluorimetry. The gist of the method:
as §1

In data set [3] the target is T3, Low molecular weight protein-tyrosine phosphatase A (Mycobacterium tuberculosis, UniProt P9WIA1).
T3 sequence (P9WIA1 whole entry): T1 sequence (whole entry)
Nature of the data set: Inhibition of Mycobacterium tuberculosis PTP-A using p-nitrophenyl phosphate as substrate measured for 10 mins by spectrofluorimetry. The gist of the method:
(§2)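 A410 read each minute over 10 min at 37 °C. Residual activity compared with wells without inhibitor; IC50 by linear regression of % inhibition against concentration. Triplicate, two independent experiments.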

The nature of data set [4]: Solubility of the compound. Type of data set: physicochemical.
Data set [5] addresses T4, Phosphotyrosine-protein phosphatase PTPB (Mycobacterium tuberculosis, UniProt P96830).
T4 sequence (P96830 whole entry): T2 sequence (whole entry)
Description: Inhibition of Mycobacterium tuberculosis PTP-B using p-nitrophenyl phosphate as substrate measured for 10 mins by spectrofluorimetry. The gist of the method: as §2

Each structure is given as a SMILES string.

As usually defined, the inhibition is the change of the read-out against control, counted positive when it falls. Usually IC50 stands for the concentration that inhibits the measured activity by half. For `O=C(/C=C/c1ccc(Cl)cc1)c1ccc2c(c1)OCO2`, the inhibition in data set [1] came to 38%; in data set [2], 0%. Moreover, in data set [3], half-maximal inhibition (IC50) required 117 µM. The solubility entry in data set [4] is reported as “soluble”.
As for `Cc1ccc(/C=C/C(=O)c2ccc3c(c2)OCO3)o1`, the inhibition in data set [1] is 40%; in data set [2], 8%. For the same compound, the IC50 in data set [3] turned out to be 169 µM. In data set [4], the solubility entry was “soluble”.
For `O=C(/C=C/c1cccc(C(F)(F)F)c1)c1ccc2c(c1)OCO2`, the inhibition in data set [1] turned out to be 41%; in data set [2], 0%. Moreover, in data set [3], the midpoint of inhibition, the IC50, lay at 155 µM. In addition, in data set [4], the solubility entry was “soluble”.
In the case of `O=C(/C=C/c1ccc2ccccc2c1)c1ccc2ccccc2c1`, the inhibition is 39% in data set [1] and 25% in data set [2]. In addition, the IC50 in data set [3] is 93 µM. Besides, in data set [4], the solubility result is on record as “soluble”.
Consider `O=C(/C=C/c1ccc2ccccc2c1)c1ccc[nH]1`, for which the inhibition in data set [1] was determined as 16%; in data set [2] it was 37%. This compound displayed an IC50 in data set [5] of 81 µM. In data set [4], the solubility result was “soluble”.
For `COc1cc(/C=C/C(=O)c2ccc(-n3ccnc3)cc2)ccc1OCc1ccccc1`, the inhibition in data set [1] was found to be 38%; in data set [2], 0%. In data set [3], this compound displayed an IC50 of 102 µM. Moreover, the solubility result in data set [4] is reported as “soluble”.
On to `O=C(/C=C/c1ccc(Br)cc1)c1ccc2c(c1)OCO2`, for which the inhibition in data set [1] was determined as 37%; in data set [2], 9%. Besides, half-maximal inhibition in data set [3] (IC50) was put at 66 µM. Besides, in data set [4], the solubility entry is “soluble”.
For `O=C(/C=C/c1cccc2ccccc12)c1ccc2ccccc2c1` the same measures were 43%, 0%, 93 µM and “soluble”.
Regarding `COc1cc(/C=C/C(=O)c2ccc(Br)cc2)ccc1OCc1ccccc1`, the inhibition is 63% in data set [1] and 0% in data set [2]. The compound further showed an IC50 in data set [3] of 302 µM. Moreover, the solubility entry in data set [4] is recorded as “soluble”.
Take `Cc1ccc(/C=C/C(=O)c2ccc3ccccc3c2)o1`: the inhibition was 30% in data set [1] and 0% in data set [2]. In data set [3], this compound displayed an IC50 of 1020 µM. In addition, in data set [4], the solubility entry is recorded as “soluble”.
In the case of `Cc1ccc(C(=O)/C=C/c2ccc3ccccc3c2)cc1`, the inhibition in data set [1] was found to be 10%; in data set [2] it was 34%. In data set [5], the midpoint of inhibition, the IC50, lay at 135 µM. The solubility result in data set [4] was “soluble”.
In the case of `O=C(/C=C/c1ccc2ccccc2c1)c1ccc(-n2ccnc2)cc1`, the results for the inhibition in data set [1] and in data set [2] were 40% and 0%, respectively. This compound gave a concentration for half-maximal inhibition (IC50) in data set [3] of 100 µM. The solubility result in data set [4] was “soluble”.
As to `COc1cc(OC)c(/C=C/C(=O)c2ccc3ccccc3c2)c(OC)c1`, the inhibition was 49% in data set [1] and 0% in data set [2]. Also, the IC50 in data set [3] was 1660 µM. In data set [4], the solubility entry is “soluble”.
In the same order, the values of `COc1ccc(/C=C/C(=O)c2ccc3c(c2)OCO3)c(OC)c1OC` are 26%, 9%, 83 µM and “soluble”.
For `O=C(/C=C/c1ccc([N+](=O)[O-])cc1)c1ccc2c(c1)OCO2` the same measures were 35%, 10%, 74 µM and “soluble”.
For the compound `COc1cccc(OC)c1/C=C/C(=O)c1ccc2ccccc2c1`, the inhibition stood at 40% in data set [1] and 24% in data set [2]. In addition, 214 µM corresponded to half-maximal inhibition in data set [3] (IC50). The solubility result in data set [4] is reported as “soluble”.
Turning to `N#Cc1ccc(/C=C/C(=O)c2ccc3c(c2)OCO3)cc1`, the inhibition in data set [1] turned out to be 4%; in data set [2], 0%. For the same compound, in data set [4], the solubility entry was “soluble”.
As for `COc1cc(/C=C/C(=O)c2ccc3c(c2)OCO3)ccc1OCc1ccccc1`, the values for the inhibition in data set [1] and in data set [2] were 12% and 0%, respectively. Further, in data set [4], the solubility result is “soluble”.
For the compound `O=C(/C=C/c1ccc(C(F)(F)F)cc1)c1ccc2c(c1)OCO2`, the inhibition worked out at 7% in data set [1] and 0% in data set [2]. In addition, the solubility result in data set [4] is reported as “soluble”.
With `COc1cc(/C=C/C(=O)c2ccc3ccccc3c2)ccc1OCc1ccccc1`, the figures for the inhibition in data set [1] and in data set [2] were 5% and 0%, respectively. In addition, the solubility result in data set [4] was “soluble”.
As to `O=C(/C=C/c1c(Cl)cccc1Cl)c1ccc2c(c1)OCO2`, the inhibition was determined as 13% in data set [1] and 0% in data set [2]. For the same compound, the solubility entry in data set [4] is given as “soluble”.
As for `O=C(/C=C/c1ccccc1)c1ccc2ccccc2c1`, the figures for the inhibition in data set [1] and in data set [2] were 4% and 16%, respectively. Also, the solubility result in data set [4] is reported as “soluble”.
In the case of `COc1cc(OC)c(C(=O)/C=C/c2ccc3ccccc3c2)cc1OC`, the inhibition in data set [1] was determined as 22%; in data set [2], 14%. Further, the solubility entry in data set [4] is “soluble”.
Turning to `CCCCOc1ccc(/C=C/C(=O)c2ccc3c(c2)OCO3)cc1`, the inhibition in data set [1] is 11%; in data set [2], 0%. Besides, in data set [4], the solubility entry was “soluble”.
On to `Cc1ccc(/C=C/C(=O)c2ccc3c(c2)OCO3)cc1`, for which the inhibition in data set [1] is 14%; in data set [2] it was 0%. Besides, in data set [4], the solubility entry was “soluble”.
With `COc1ccc(/C=C/C(=O)c2ccc3ccccc3c2)cc1`, the inhibition worked out at 35% in data set [1] and 0% in data set [2]. Besides, in data set [3], the IC50 came out at 93 µM. The solubility result in data set [4] is recorded as “soluble”.
Regarding `O=C(/C=C/c1ccccc1F)c1ccc2ccccc2c1`, the inhibition in data set [1] was found to be 23%; in data set [2] it was 0%. Also, the solubility result in data set [4] is on record as “soluble”.
On to `CN(C)c1ccc(/C=C/C(=O)c2ccc3c(c2)OCO3)cc1`, for which the inhibition stood at 10% in data set [1] and 0% in data set [2]. In addition, the solubility entry in data set [4] is “soluble”.
Turning to `COc1ccc(OC)c(/C=C/C(=O)c2ccc3ccccc3c2)c1`, the figures for the inhibition in data set [1] and in data set [2] were 22% and 0%, respectively. In addition, the solubility result in data set [4] is listed as “soluble”.
Take `COc1cc(OC)c(/C=C/C(=O)c2ccc3c(c2)OCO3)c(OC)c1`: the inhibition in data set [1] came out at 5%; in data set [2], 0%. In data set [4], the solubility entry is on record as “soluble”.
Regarding `O=C(/C=C/c1cc(Cl)cc(Cl)c1)c1ccc2ccccc2c1`, the values for the inhibition in data set [1] and in data set [2] were 19% and 29%, respectively. The solubility entry in data set [4] was “soluble”.
`O=C(/C=C/c1ccc(Cl)c(C(F)(F)F)c1)c1ccc2c(c1)OCO2`: the inhibition in data set [1] and in data set [2] was 0% in each case. In addition, the solubility entry in data set [4] is “soluble”.
In the case of `COc1ccc2nc(Cl)c(/C=C/C(=O)c3ccc4c(c3)OCO4)cc2c1`, the values for the inhibition in data set [1] and in data set [2] were 29% and 0%, respectively. Also, the IC50 in data set [3] was 93 µM. Further, the solubility result in data set [4] is listed as “soluble”.
On to `COc1cc(/C=C/C(=O)c2ccc3c(c2)OCO3)cc(OC)c1OC`, for which the inhibition came to 5% in data set [1] and 0% in data set [2]. Also, the solubility entry in data set [4] is on record as “soluble”.
In the same order, the values of `COc1cccc(/C=C/C(=O)c2ccc3ccccc3c2)c1` are 10%, 0% and “soluble”.
As to `COc1ccc(C(=O)/C=C/c2ccc3c(c2)OCO3)c(OC)c1`, the inhibition in data set [1] is 42%; in data set [2] it was 0%. Further, the IC50 in data set [3] came out at 101 µM. Also, the solubility result in data set [4] was “soluble”.
As to `O=C(/C=C/c1ccc2c(c1)OCO2)c1ccc2c(c1)OCO2`, the inhibition was determined as 6% in data set [1] and 0% in data set [2]. For the same compound, in data set [4], the solubility result is given as “soluble”.
`O=C(/C=C/c1ccc(-c2cc(C(F)(F)F)ccc2Cl)o1)c1ccc2c(c1)OCO2`: the inhibition stood at 36% in data set [1] and 16% in data set [2]. The same compound showed an IC50 in data set [3] of 174 µM. Besides, the solubility result in data set [4] is given as “soluble”.
Turning to `O=C(/C=C/c1ccc(Cl)cc1Cl)c1ccc2c(c1)OCO2`, the inhibition is 27% in data set [1] and 0% in data set [2]. For the same compound, the IC50 in data set [3] amounted to 407 µM. Further, in data set [4], the solubility entry is listed as “soluble”.
In the case of `O=C(/C=C/c1ccc(Cl)c(Cl)c1)c1ccc2c(c1)OCO2`, the inhibition amounted to 35% in data set [1] and 0% in data set [2]. The compound also came in with an IC50 in data set [3] of 151 µM. For the same compound, the solubility result in data set [4] was “soluble”.
For `COc1ccc(OC)c(/C=C/C(=O)c2ccc3c(c2)OCO3)c1`, the figures for the inhibition in data set [1] and in data set [2] were 10% and 0%, respectively. Further, the solubility result in data set [4] is on record as “soluble”.
